Test results taken from ChEMBL document CHEMBL4130626, “α-Arylidene Diacylglycerol-Lactones (DAG-Lactones) as Selective Ras Guanine-Releasing Protein 3 (RasGRP3) Ligands” (J Med Chem, 2018).

How the values were obtained:
Type in all cases: cell-based
[1] = target: Protein kinase C delta type (Homo sapiens, UniProt Q05655); assay: Activation of PKCdelta (unknown origin) expressed in HEK293 cells harboring GFP-tagged RasGRP3 assessed as phosphorylation at ser299 residues after 30 mins by immunoblot method
Protein kinase C delta type, sequence (Q05655 whole entry): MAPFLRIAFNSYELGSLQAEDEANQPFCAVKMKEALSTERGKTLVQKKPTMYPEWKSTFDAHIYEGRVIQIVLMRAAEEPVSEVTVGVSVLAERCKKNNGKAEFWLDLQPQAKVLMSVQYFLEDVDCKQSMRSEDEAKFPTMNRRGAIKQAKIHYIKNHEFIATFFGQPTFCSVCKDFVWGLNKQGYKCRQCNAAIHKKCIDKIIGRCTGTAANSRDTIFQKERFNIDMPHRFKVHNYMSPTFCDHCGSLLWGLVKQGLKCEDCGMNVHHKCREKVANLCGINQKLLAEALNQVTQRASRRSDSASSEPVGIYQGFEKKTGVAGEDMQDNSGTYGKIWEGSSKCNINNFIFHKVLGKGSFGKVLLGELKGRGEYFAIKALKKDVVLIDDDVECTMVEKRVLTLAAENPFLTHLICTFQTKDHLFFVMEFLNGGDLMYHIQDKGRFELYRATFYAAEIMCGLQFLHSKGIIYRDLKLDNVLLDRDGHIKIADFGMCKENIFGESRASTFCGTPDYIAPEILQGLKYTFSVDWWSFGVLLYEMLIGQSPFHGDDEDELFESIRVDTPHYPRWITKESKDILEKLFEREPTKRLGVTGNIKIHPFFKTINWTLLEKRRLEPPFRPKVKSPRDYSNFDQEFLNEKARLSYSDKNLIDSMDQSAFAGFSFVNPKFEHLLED
How it was run: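 Cells are GFP-RasGRP3-transfected HEK293, grown in EMEM + 10% FBS. Exposed 30 min at 37 °C, 5% CO2, to half-log concentrations up to 10 µM, 1000 nM PMA or DMSO. Lysed in RIPA with protease and phosphatase inhibitors. 50 µg protein run on 10% SDS-PAGE and blotted for phospho-PKCδ S299; anti-GFP used as loading control. Signal normalised to 1000 nM PMA. EC50 is the mean of n = 3.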

[2] = target: T1, Ras guanyl-releasing protein 3 (Homo sapiens, UniProt Q8IV61); assay: Activation of GFP-tagged RasGRP3 (unknown origin) expressed in HEK293 cells after 30 mins by immunoblot method
T1 sequence (Q8IV61 whole entry): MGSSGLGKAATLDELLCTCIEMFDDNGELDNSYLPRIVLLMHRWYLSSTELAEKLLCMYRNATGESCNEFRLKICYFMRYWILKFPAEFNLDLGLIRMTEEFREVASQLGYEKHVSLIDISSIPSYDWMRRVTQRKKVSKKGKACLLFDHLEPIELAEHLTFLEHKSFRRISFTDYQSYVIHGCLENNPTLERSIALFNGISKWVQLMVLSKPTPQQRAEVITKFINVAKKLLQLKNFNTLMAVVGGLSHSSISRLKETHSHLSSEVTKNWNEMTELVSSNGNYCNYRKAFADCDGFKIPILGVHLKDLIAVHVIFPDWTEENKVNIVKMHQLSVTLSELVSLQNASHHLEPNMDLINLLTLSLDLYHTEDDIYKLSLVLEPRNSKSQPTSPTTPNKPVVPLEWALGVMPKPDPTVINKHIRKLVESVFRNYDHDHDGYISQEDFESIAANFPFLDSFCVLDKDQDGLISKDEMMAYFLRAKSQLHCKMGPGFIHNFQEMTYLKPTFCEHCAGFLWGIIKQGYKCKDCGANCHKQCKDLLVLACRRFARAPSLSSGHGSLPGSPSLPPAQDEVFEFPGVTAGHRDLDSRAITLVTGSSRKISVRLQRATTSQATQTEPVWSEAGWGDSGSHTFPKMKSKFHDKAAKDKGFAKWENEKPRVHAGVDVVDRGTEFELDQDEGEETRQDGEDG
How it was run: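 HEK293 cells grown in EMEM + 10% FBS, transfected after 48 h with GFP-RasGRP3 (Lipofectamine Plus). Treated 30 min at 37 °C, 5% CO2, with half-log increasing concentrations up to 10 µM, 1000 nM PMA or DMSO. Active Ras pulled down from lysates on Raf1-RBD agarose (60 min, 4 °C), immunoblotted with anti-Pan-Ras. Band intensity normalised to 1000 nM PMA. EC50 is the mean of n = 3.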

[3] = target: T2, RAS guanyl-releasing protein 1 (Homo sapiens, UniProt O95267); assay: Activation of GFP-tagged RasGRP1 (unknown origin) expressed in human LNCAP cells after 30 mins by immunoblot method
T2 sequence (O95267 whole entry): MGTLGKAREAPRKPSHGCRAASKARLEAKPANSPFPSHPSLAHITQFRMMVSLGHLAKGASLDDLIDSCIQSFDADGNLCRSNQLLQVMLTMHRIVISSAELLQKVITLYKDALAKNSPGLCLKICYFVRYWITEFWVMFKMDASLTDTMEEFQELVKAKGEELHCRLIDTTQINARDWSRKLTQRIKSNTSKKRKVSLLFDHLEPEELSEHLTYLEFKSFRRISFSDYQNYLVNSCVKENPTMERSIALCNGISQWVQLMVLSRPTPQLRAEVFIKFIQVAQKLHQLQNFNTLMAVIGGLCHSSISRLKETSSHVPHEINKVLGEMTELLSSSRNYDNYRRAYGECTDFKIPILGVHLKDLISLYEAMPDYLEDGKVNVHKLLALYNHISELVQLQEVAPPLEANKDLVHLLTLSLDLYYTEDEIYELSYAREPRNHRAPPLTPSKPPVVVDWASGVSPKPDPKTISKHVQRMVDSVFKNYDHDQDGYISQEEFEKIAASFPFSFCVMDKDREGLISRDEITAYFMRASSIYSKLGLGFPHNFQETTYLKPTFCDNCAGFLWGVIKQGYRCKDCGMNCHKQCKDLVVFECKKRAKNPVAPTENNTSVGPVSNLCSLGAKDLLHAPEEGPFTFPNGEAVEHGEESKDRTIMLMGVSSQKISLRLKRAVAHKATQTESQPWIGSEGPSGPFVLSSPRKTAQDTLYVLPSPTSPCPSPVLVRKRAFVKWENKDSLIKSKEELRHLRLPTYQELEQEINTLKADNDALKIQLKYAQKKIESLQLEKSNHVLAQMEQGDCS
How it was run: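 Cells expressing GFP-RasGRP1/3 (HEK293 or LNCaP, 48 h after plating, transfected; expression checked by fluorescence 24-48 h later) or Ramos with endogenous RasGRP3 treated with half-log increasing concentrations (max 10 µM), 1000 nM PMA or DMSO, 37 °C, 30 min, 5% CO2. RasGTP by Raf1 RBD bead pulldown and anti-Pan-Ras immunoblot; pERK by western blot. Band intensities normalized to 1000 nM PMA; EC50 from n = 3.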

- EC50 [1]: 16.9 µM
- EC50 [2]: 1830 nM
- EC50 [3]: 970 nM
SMILES: Cn1cc(/C=C2\CC(CO)(COC(=O)C(C)(C)C)OC2=O)c2ccccc21 (stereo not drawn)
